ChEMBL document CHEMBL1137995, “Synthesis of some newer analogues of substituted dibenzoyl phenol as potent anti-inflammatory agents” (Bioorg Med Chem Lett, 2004)
Activity calls are given as the source filed them. The rule behind the calls is not given here.

Columns and labels:
Rattus norvegicus [1] = test: Ulcerogenic activity was measured in fasting rat with hyperaemia on peroral administration of 400 mg/kg; type: functional; conditions: route oral
Method in brief: (§1)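 Rats (200–230 g), ten per group, fasted 24 h, given a single oral dose of 100, 200 or 400 mg/kg. Animals were killed 5 h after dosing. Stomach and small intestine were examined under a microscope for hyperaemia, epithelial shedding, petechiae, frank haemorrhage, and erosion or ulceration. Values are percent of animals showing hyperaemia or showing ulcer.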

Rattus norvegicus [2] = test: Ulcerogenic activity was measured in fasting rat with hyperaemia on peroral administration of 200 mg/kg; type: functional; conditions: route oral; method in brief: as §1
Rattus norvegicus [3] = test: Ulcerogenic activity was measured in fasting rat with hyperaemia on peroral administration of 100 mg/kg; type: functional; conditions: route oral; method in brief: as §1
Rattus norvegicus [4] = test: Ulcerogenic activity was measured in fasting rat with ulcer on peroral administration of 400 mg/kg; type: functional; conditions: route oral; method in brief: as §1
Rattus norvegicus [5] = test: Percent of carageenam induced paw oedema inhibition in rat as a measure of anti-inflammatory activity at 20 mg/kg dose on peroral administration; type: functional; conditions: route oral
Method in brief: (§2)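 Albino rats (125–160 g), five per group, dosed orally at 20, 40 or 80 mg/kg. After 30 min, 0.2 mL of 1% carrageenan in 0.9% NaCl was injected subcutaneously into the plantar aponeurosis of the hind paw. Paw volume was read by water plethysmometer at injection and at 3 h. Inhibition = (1 − Gt/Gc) × 100 against a carrageenan-only control group of five rats.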

[6] = Acute lethal dose of compound was determined in mice when administered perorally; type: ADME; conditions: mouse, in vivo, po; read-out: ALD50
Method in brief: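 Albino mice (25–30 g), groups of 10 per dose level, given test compound at several dose levels. Percent mortality in each group was recorded 24 h after dosing. The approximate 50% lethal dose (ALD50) was calculated by the Smith method.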

Rattus norvegicus [7] = test: Ulcerogenic activity was measured in fasting rat with ulcer on peroral administration of 200 mg/kg; type: functional; conditions: route oral; method in brief: as §1
Rattus norvegicus [8] = test: Ulcerogenic activity was measured in fasting rat with ulcer on peroral administration of 100 mg/kg; type: functional; conditions: route oral; method in brief: as §1
Rattus norvegicus [9] = organism: Rattus norvegicus; test: Effective dose of compound for anti-inflammatory activity; type: functional
Rattus norvegicus [10] = test: Percent of carageenam induced paw oedema inhibition in rat as a measure of anti-inflammatory activity at 80 mg/kg dose on peroral administration; type: functional; conditions: route oral; method in brief: as §2
Rattus norvegicus [11] = test: Percent of carageenam induced paw oedema inhibition in rat as a measure of anti-inflammatory activity at 40 mg/kg dose on peroral administration; type: functional; conditions: route oral; method in brief: as §2
Oryctolagus cuniculus [12] = organism: Oryctolagus cuniculus; test: Percent inhibition of cyclooxygenase activity of compound at 10 uM concentration; No inhibition; type: functional
Method in brief: (§3)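 Microsomes came from rabbit distal colon mucosa, homogenized in Tris pH 8.0, centrifuged, resuspended and recentrifuged, and used immediately. Microsomes were preincubated with test agent 10 min at 37 °C in Tris–HCl pH 8.0 containing 2 mM glutathione, 5 mM L-tryptophan and 1 µM haematin. Then 20 µM arachidonic acid with [1-14C] tracer was added and reacted 5 min at 37 °C. PGE2 was separated by HPLC, radioactivity counted by scintillation, and inhibition taken against paired controls.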

Oryctolagus cuniculus [13] = organism: Oryctolagus cuniculus; test: Percent inhibition of cyclooxygenase activity of compound at 10 uM concentration; type: functional; method in brief: as §3

Row | Structure (SMILES) | Ulcerogenic activity (Rattus norvegicus [1]) | Ulcerogenic activity (Rattus norvegicus [2]) | Ulcerogenic activity (Rattus norvegicus [3]) | Ulcerogenic activity (Rattus norvegicus [4]) | Antiinflammatory Activity (Rattus norvegicus [5]) | LD50 [6] | Ulcerogenic activity (Rattus norvegicus [7]) | Ulcerogenic activity (Rattus norvegicus [8]) | ED50 (Rattus norvegicus [9]) | Antiinflammatory Activity (Rattus norvegicus [10]) | Antiinflammatory Activity (Rattus norvegicus [11]) | inhibition (Oryctolagus cuniculus [12]) | Inhibition (Oryctolagus cuniculus [13])
1 | Cc1cc(C(=O)c2ccccc2)c(O)c(C(=O)c2ccccc2)c1 | 60% | 40% | 20% | 80% | 13.7% | > 1000 mg/kg | 50% | 40% | 77.5 mg/kg | 45.5% | 22.2% | inactive | 
2 | Cc1cc(C(=O)c2ccccc2C)c(O)c(C(=O)c2ccccc2C)c1 | 90% | 70% | 50% | 15% | 16.6% | > 1000 mg/kg | 10% | 5% | 77.2 mg/kg | 64.1% | 33.2% |  | 70%
3 | CCCCC1C(=O)N(c2ccccc2)N(c2ccccc2)C1=O [PHENYLBUTAZONE] | 90% | 60% | 30% | 90% | 31.3% |  | 60% | 30% |  | 57.2% | 35.5% |  | 89%
4 | Cc1ccc(C(=O)c2cc(C(=O)c3ccccc3)cc(C)c2O)cc1 | 100% | 90% | 70% | 40% | 20.1% | > 1000 mg/kg | 20% | 10% | 62.5 mg/kg | 62.8% | 29.1% |  | 40%
5 | Cc1ccc(C(=O)c2cc(C)cc(C(=O)c3ccc(C)cc3)c2O)cc1 | 100% | 70% | 50% | 40% | 22.2% | > 1000 mg/kg | 30% | 20% | 60.2 mg/kg | 77.1% | 45.4% |  | 87%
6 | Cc1cc(C(=O)c2cccc(Cl)c2)c(O)c(C(=O)c2cccc(Cl)c2)c1 | 90% | 60% | 30% | 12% | 30.3% | > 1000 mg/kg | 20% | 10% | 51.2 mg/kg | 94.1% | 48.2% | inactive | 
7 | Cc1ccccc1C(=O)c1cc(C)c(O)c(C(=O)c2ccccc2)c1 | 100% | 60% | 40% | 40% | 14.1% | > 1000 mg/kg | 20% | 10% | 78.3 mg/kg | 55.3% | 29.5% |  | 20%
8 | CC(=O)Oc1ccccc1C(=O)O [ASPIRIN] | 90% | 60% | 30% | 90% | 30.4% |  | 90% | 80% | 98.3 mg/kg | 59.6% | 35.5% |  | 99%
